SIRT5 block: sirtuin-5 (human) deacylase inhibition | Purified SirT5, succinyl-peptide AMC, trypsin-coupled fluorescence | Q9NXA8 | hit rate 1.1% among 330,000 | inhibition, % at 15 µM; in the data active = inhibition above about 15%; inconclusive = no clear call, values can overlap the other calls
Target sequence (Q9NXA8 whole entry, looked up): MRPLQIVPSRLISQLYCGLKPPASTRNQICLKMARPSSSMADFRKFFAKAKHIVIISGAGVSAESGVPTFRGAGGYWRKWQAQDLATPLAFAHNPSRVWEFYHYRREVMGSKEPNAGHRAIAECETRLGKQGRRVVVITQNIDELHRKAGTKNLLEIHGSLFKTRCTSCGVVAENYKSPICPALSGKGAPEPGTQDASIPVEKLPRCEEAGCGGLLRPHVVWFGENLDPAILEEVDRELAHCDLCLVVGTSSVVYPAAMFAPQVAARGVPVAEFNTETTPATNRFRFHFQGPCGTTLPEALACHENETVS
FN deposition inh: fibronectin deposition inhibition; AID 743247; AH1F fibroblasts, Alexa488-fibronectin deposition fluorescence, overnight; inhibition, % at 12.6 µM; hit rate 0.086% among 350,000;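 active = mean inhibition across replicates of 30% or more, regardless of how many single replicates reach that level; inconclusive = mean under 30% yet at least half of replicates reach 30%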;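 note: positive control wells lacked labelled fibronectin entirely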
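Test system: AH1F fibroblast monolayer depositing Alexa488-labelled fibronectin into matrix. Input: 10000 cells per well. Technique: fluorescence, ex 485 nm, em 525 nm. Buffer or medium: DMEM plus 2% serum, read in PBS. Timing: 1 h cell adhesion before compound, then overnight fibronectin incubation. Compound: single dose, pinned. Read-out basis: inhibition from reduced deposited-fibronectin fluorescence.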
ERp5 block: ERp5 (human) disulfide isomerase inhibition; Q15084; ERp5 insulin aggregation, absorbance 650 nm, 90 min; inhibition, % at 9.99 µM; hit rate 0.05% among 350,000; AID 651711;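 active = mean replicate inhibition above about 25%, with every replicate also reaching it, limit read from the data, passing the limit was not always enough; inconclusive = only one of those two criteria met; inactive = neither criterion met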
PDI turbidity: inhibitors of human protein disulfide isomerase. P07237. inhibition, % at 10 µM. hit rate 0.052% among 350,000. PDI insulin aggregation turbidity, A650, 90 min;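 active = mean inhibition across replicates of 30% or more, whatever share of single replicates reach that level; inconclusive = mean inhibition below 30% while every single replicate reaches 30%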
AF4-AF9 inh: MLL-AF4/AF9 protein interaction inhibition; AlphaScreen, biotin-AF4 peptide binding to FLAG-AF9; inhibition, % at 10 µM; hit rate 0.47% among 350,000;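 active = every replicate reaching a set inhibition limit, whatever the replicate mean, cut at about 25% in these data; inconclusive = mean inhibition reaches that limit but some replicates miss it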;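 note: 0% = plate neutral control median and 100% = total signal loss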
* marks the source's active call; other numbers are inactive results; ? = inconclusive; . = no result given. Compounds with a hit are over-represented: about 1.3% of the library has one in this group of screens.

SMILES	SIRT5 block	FN deposition inh	ERp5 block	PDI turbidity	AF4-AF9 inh
C[C@@H]1CCCCO[C@H](CN(C)Cc2ccc(C(F)(F)F)cc2)[C@H](C)CN([C@@H](C)CO)C(=O)c2cc(NC(=O)CCC(F)(F)F)ccc2O1	5.4	.	-2.4	.	4.7
C[C@H](CO)N1C[C@H](C)[C@@H](CN(C)CC2CCCCC2)Oc2ccc(NC(=O)Nc3ccc4c(c3)OCO4)cc2CC1=O	15.9*	.	4.0	.	26.0*
CN(CCc1ccccc1)C(=O)c1ccc(NC(=O)Cc2ccc(NC(=O)C3CCCN(C(=O)C4CCCCC4)C3)cc2)cc1 (stereo unspecified)	1.1	0.5	1.4	-10.3	-2.6
C[C@@H]1CN([C@@H](C)CO)S(=O)(=O)c2ccc(-c3cccnc3)cc2O[C@@H]1CN(C)Cc1cccnc1	.	6.4	.	.	.
CCCCn1c(SCC(=O)Nc2nc(C)cs2)nnc1-c1cccnc1	17.3*	.	-3.7	-9.9	5.3
COc1ccc(S(=O)(=O)N(C)C[C@@H]2OCCCC[C@@H](C)Oc3ccc(NS(=O)(=O)c4ccc(C)cc4)cc3C(=O)N([C@@H](C)CO)C[C@H]2C)cc1	17.1*	.	-3.6	.	-0.8
COc1ccc2c3c([nH]c2c1)[C@H](CO)N(C(=O)c1ccc(F)cc1)CC31CCN(C(=O)Nc2cccc(F)c2)CC1	1.0	.	66.2*	.	0.1
CC1CCC/C(=C\Nc2ccc(C(=O)O)c(O)c2)C1=O (stereo unspecified)	29.4*	-1.9	7.2	6.5	?
CO[C@H]1CN(C)C(=O)c2ccc(NC(=O)CC(F)(F)F)cc2OC[C@@H](C)N(C(=O)c2ccccc2F)C[C@H]1C	.	.	4.6	.	-13.5
C[C@@H]1CCCCO[C@@H](CN(C)S(=O)(=O)c2ccc(F)cc2)[C@H](C)CN([C@H](C)CO)C(=O)c2cc(NS(=O)(=O)c3ccc(Cl)cc3)ccc2O1	16.5*	-1.7	1.1	.	-1.0
COC(=O)[C@H](Cc1c[nH]c2ccccc12)NC(=O)NCc1ccc(OC)cc1	-9.6	.	-1.8	7.5	-4.1
COc1ccc(CCNCc2cc(C)n(-c3ccc(OC)cc3)c2C)cc1	-5.5	-1.2	4.7	0.2	39.4*
CC(C)(C)C(=O)CSc1ncnc2c1cnn2Cc1ccccc1	15.3*	-7.9	5.7	8.9	0.1
Oc1ccc(Cc2ccccc2)c2cccnc12	.	4.9	6.2	-1.1	56.8*
Nc1cc(Cl)ccc1Oc1ccccc1	.	-5.0	.	3.0	.
Cc1cc(C)c2nc(N(CCN(C)C)C(=O)c3ccc4ccccc4c3)sc2c1	-7.8	-1.5	-6.0	6.0	0.3
Cc1noc(C)c1-c1ccc(C(=O)Nc2cccc(C(F)(F)F)c2)c2occc12	19.0*	-11.9	0.8	-27.8	-5.4
COc1ccc(CC(=O)N2CCOCC2)cc1OC	.	.	.	-9.3	.
Cc1ccc(S(=O)(=O)N(C)C[C@H]2Oc3cc(C#Cc4ccncc4)ccc3S(=O)(=O)N([C@H](C)CO)C[C@@H]2C)cc1	17.5*	2.5	0.3	.	0.3
C=CCN(c1ccccc1)S(=O)(=O)c1cccc(C(=O)Nc2ccncc2)c1	18.7*	5.0	4.6	1.9	3.1
CCCC(=O)Nc1cccc(NC(=O)c2ccc([N+](=O)[O-])cc2Cl)c1	-0.8	-3.9	3.0	1.6	4.0
Cc1cc(NS(=O)(=O)c2ccc(NC(=O)COc3ccc(Br)cc3)cc2)nc(C)n1	33.0*	0.8	1.3	8.4	-1.7
COc1ccc(NC(=O)Nc2cccc3c2O[C@@H](CN(C)Cc2ccc(Oc4ccccc4)cc2)[C@@H](C)CN([C@@H](C)CO)C3=O)cc1	15.3*	.	-2.8	.	4.2
Cc1ccc(NC(=O)COCC(=O)Nc2ccc(F)cc2)cc1	23.6*	7.0	1.7	1.4	-1.4
COc1cccc(/C=C2\SC(=S)N(CC(=O)N(C)C3CCS(=O)(=O)C3)C2=O)c1 (stereo unspecified)	1.4	-2.4	8.3	1.8	12.3
SMILES	SIRT5 block	FN deposition inh	ERp5 block	PDI turbidity	AF4-AF9 inh
CCOC(=O)Cn1c(-c2cccnc2Cl)nc2cc(C)c(C)cc21	.	-1.5	.	-3.5	.
Cn1c2ccccc2c2nnc(SCC(=O)Nc3ccccc3F)nc21	3.4	0.7	2.4	-4.3	-0.5
Nc1ncnc2c1ncn2[C@@H]1O[C@H](C(=O)N[C@@H](CCc2ccccc2)C(=O)N2CCN(C(=O)N3CCCCC3)CC2)[C@@H](O)[C@H]1O	-0.3	4.4	-0.3	.	.
C[C@@H]1CN([C@@H](C)CO)C(=O)c2cc(NS(=O)(=O)c3cn(C)cn3)ccc2O[C@@H](C)CCCCO[C@H]1CN(C)C(=O)Cc1ccccc1	16.7*	.	-0.2	.	-0.2
Cc1ccc(C(=O)COC(=O)CN2C(=O)C3C4CC(C(Br)C4Br)C3C2=O)cc1 (stereo unspecified)	101.6*	-0.4	-0.4	6.0	-3.0
C[C@@H]1CCCCO[C@@H](CN(C)Cc2ccc(C(F)(F)F)cc2)[C@H](C)CN([C@@H](C)CO)C(=O)c2cc(NS(=O)(=O)c3ccc(F)cc3)ccc2O1	19.0*	-7.2	6.4	.	1.2
COc1ccc(-c2nnn(CC(=O)N3CCN(c4ccc(F)cc4)CC3)n2)cc1	-0.2	-8.6	3.1	-3.5	-1.2
C[C@H](CO)N1C[C@H](C)[C@@H](CN(C)S(=O)(=O)c2ccc(F)cc2)Oc2ccc(NC(=O)Nc3ccc(C(F)(F)F)cc3)cc2C1=O	14.1	16.5	-5.2	-3.8	-3.4
O=C(NC(=S)Nc1nc2c(s1)CCCC2)c1ccccc1	.	-0.6	-1.9	-2.8	1.6
CN1CCN(C(c2ccc(F)cc2)c2ccc3cccnc3c2O)CC1 (stereo unspecified)	.	.	.	7.2	.
COc1ccc(OC)c2c1C(=O)c1ccccc1C2=O	.	1.6	.	.	.
CCc1noc(C)c1C(=O)OCC(=O)NCc1ccc(Cl)cc1	18.2*	0.2	-6.8	9.5	-0.3
Cc1ccc(NC(=S)N(C)N)cc1Cl	0.7	2.4	-4.4	-4.4	1.3
Oc1ccc(Br)cc1C=Nc1ccc(Cl)cc1	0.1	-1.2	1.3	-2.7	-2.2
COc1ccc(CC(=O)N/N=C(\C)c2cccnc2)cc1	-2.6	-1.3	-9.4	0.6	1.5
Nc1ccccc1SC(CC(=O)c1ccccc1)c1ccc([N+](=O)[O-])cc1 (stereo unspecified)	0.1	.	2.7	-0.3	5.0
COc1ccc(NC(=S)N2CCN(Cc3ccccc3)CC2)cc1	93.9*	-4.1	8.4	4.4	0.2
CN(C)C(=O)c1ccc(-c2ccc3c(c2)[C@@H]2[C@@H](CCN2C(=O)c2ccc(F)cc2)[C@H](CO)N3C)cc1	2.4	30.9*	5.3	.	10.7

Screening results: PubChem, Broad Institute
